# Assay outcomes from PubChem.
# Mdm2 ligase inh: MDM2-luciferase reporter signal enhancers, primary screen, MDM2 E3 ligase inhibitor project, cell-based, luminescence, 1536-well. E3 ubiquitin-protein ligase Mdm2 (Homo sapiens), Q00987. cell-based MDM2 ubiquitination luciferase reporter, 2 h; 0 = plate control, 100 = twice control, blank-subtracted. AID 1230, 2008. actives 0.11% (n = 210,000). signal enhancement, % at 5 µM;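 active = signal enhancement of 30% or more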;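 also: luminescence tracks abundance of the self-degrading MDM2-luciferase fusion protein; higher signal means inhibition of MDM2 E3 ligase activity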
#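 Material: Stable MDM2–luciferase fusion reporter cells | Amount: 2000 cells seeded into each well | Dosing: One concentration, 5 µM, with 0.2% DMSO | Incubation: 4 h cell settling then 2 h compound exposure, 37 °C | Measured by: Luciferase luminescence | Read-out basis: % enhancement relative to plate controls after blank subtraction | Benchmarks: Control and blank well means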
# Beta2AR agonist: beta2AR agonists driving receptor internalization, primary screen, cell-based, FAP fluorogen, flow cytometry | AID 504454, 2011 | Beta-2 adrenergic receptor (Homo sapiens), P07550 | actives 0.43% (n = 340,000) | Am2.2-beta2AR cells | response, % (concentration not given with the values);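 active = response above a set limit, near 3 SD of response in nonfluorescent compounds, cut at about 42% in these data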
# Mdm2 MdmX PPI: inhibitors of human Mdm2-MdmX association, primary screen, cell-based, luminescence, split luciferase, SaOS-2, uHTS. SaOS-2 split-luciferase Mdm2/MdmX complementation. inhibition, % at 8 µM. actives 3% (n = 330,000). AID 485346, 2010;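 active = inhibition of at least 50% at 8 µM in the primary screen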
# Target sequence (O15151 whole entry, looked up): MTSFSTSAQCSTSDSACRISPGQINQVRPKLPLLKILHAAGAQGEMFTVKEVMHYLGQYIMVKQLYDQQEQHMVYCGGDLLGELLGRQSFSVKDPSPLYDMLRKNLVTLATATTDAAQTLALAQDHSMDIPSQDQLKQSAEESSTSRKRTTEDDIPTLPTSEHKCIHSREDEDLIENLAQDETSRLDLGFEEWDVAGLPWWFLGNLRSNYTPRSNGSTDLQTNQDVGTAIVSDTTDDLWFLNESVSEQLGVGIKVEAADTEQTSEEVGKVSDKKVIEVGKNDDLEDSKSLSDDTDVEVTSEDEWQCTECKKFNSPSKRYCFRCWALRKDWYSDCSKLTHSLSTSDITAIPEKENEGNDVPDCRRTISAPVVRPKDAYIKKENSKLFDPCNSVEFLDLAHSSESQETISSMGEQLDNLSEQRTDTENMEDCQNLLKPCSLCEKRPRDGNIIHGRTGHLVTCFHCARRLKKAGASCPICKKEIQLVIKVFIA
# Target sequence (Q00987 whole entry, looked up): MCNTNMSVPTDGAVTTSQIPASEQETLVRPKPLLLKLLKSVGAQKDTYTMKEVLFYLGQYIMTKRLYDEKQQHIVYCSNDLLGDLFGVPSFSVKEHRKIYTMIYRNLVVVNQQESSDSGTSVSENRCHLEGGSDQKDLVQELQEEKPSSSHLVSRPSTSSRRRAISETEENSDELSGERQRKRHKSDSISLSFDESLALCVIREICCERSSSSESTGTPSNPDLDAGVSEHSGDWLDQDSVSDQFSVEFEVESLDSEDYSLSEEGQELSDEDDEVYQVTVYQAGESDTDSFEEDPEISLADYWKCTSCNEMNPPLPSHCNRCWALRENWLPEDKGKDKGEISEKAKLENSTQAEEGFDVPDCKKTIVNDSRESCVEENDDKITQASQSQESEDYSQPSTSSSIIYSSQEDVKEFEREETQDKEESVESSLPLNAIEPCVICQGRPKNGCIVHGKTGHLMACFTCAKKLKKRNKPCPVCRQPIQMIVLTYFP
# UPR CHOP act: activators of apoptotic CHOP UPR arm, primary screen, cell-based, CHO-CHOP luciferase reporter, luminescence, uHTS | actives 0.34% (n = 330,000) | activation, % at 10 µM | UPR activation; percent of tunicamycin response over DMSO baseline;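 active = at 10 µM dose, activation of 40% or more, normalized to positive control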;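 also: 100% = tunicamycin at 10 µg/mL and 0% = DMSO alone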
#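 Test system: CHO-CHOP cells, stable luciferase reporter of PERK-eIF2a-CHOP signalling | Quantity: 500 CHO-CHOP cells per well | Buffer or medium: F12 plus 10% serum | Compound dosing: 10 µM single point, 0.5% DMSO | Schedule: 6 h compound treatment, 37 °C | Signal: Luciferase luminescence | Control set: Tunicamycin high control, DMSO low control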
# XBP1 UPR activ: activators of adaptive XBP1 UPR arm, primary screen, cell-based, CHO-XBP1 luciferase reporter, luminescence, uHTS; IRE1-XBP1 UPR activation; percent of tunicamycin response, DMSO as zero; activation, % at 20 µM; actives 0.33% (n = 330,000); AID 463104, 2010;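 active = versus positive control, 20 µM dose yields 30% or more activation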;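 also: 100% = tunicamycin at 10 µg/mL and 0% = DMSO only wells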
#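 Material: CHO cell line with stable XBP1 luciferase reporter; buffer or medium: F12 medium containing 10% fetal bovine serum; compound: single point, 20 µM final compound, 1% DMSO; incubation: 6 h treatment, 37 °C; measured by: glow luminescence from Steady-Glo reagent; evaluation: activation, % of tunicamycin; control set: tunicamycin high, DMSO low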
# Dynein transport: inhibitors of GR-EGFP nuclear translocation, primary screen, dynein cargo transport inhibitor project, imaging, high-content, 3617.4 mouse cells; AID 1381, 2008; actives 0.47% (n = 220,000); z-score, hits read low; test concentration mostly 20 µM; stimulated with dexamethasone, 1 µM; active compounds read low;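 active = plate z-score of nuclear minus cytoplasmic receptor signal below a set negative limit, without overly bright fluorescence or cell loss, cut at about -3.5 in these data, passing the limit was not always enough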;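 also: z-score of nuclear minus cytoplasmic ring GR-EGFP intensity difference per well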
#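 medium = tetracycline-free induction medium containing charcoal-stripped FBS | also added = 1.0 µM final dexamethasone stimulus | schedule = 48 h induction, 1 h compound, 30 min dex at 37 °C | technique = fixed, Hoechst-stained cells imaged at 10x for EGFP | measure = GR-EGFP nuclear translocation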
# Mdm2-MdmX conf: Mdm2-MdmX complex disruptors, retested hits, confirmation, luminescence, single concentration. inhibition, % at 8 µM. actives 55% (n = 10,000). Mdm2-MdmX binding, luminescent assay. shares compounds with Mdm2 MdmX PPI; in the data active = inhibition above about 40%
# FLuc counter: full-length luciferase signal inhibition, confirmation, counter-screen for Mdm2/MdmX interaction inhibitor project, cell-based, single concentration, SaOS-2. shares compounds with Mdm2 MdmX PPI. inhibition, % at 8 µM. actives 77% (n = 6,200). SaOS-2 full-length luciferase counterscreen, luminescence;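 active = mean inhibition at 8 µM reaching about 37%, which flags the compound as non-specific, limit read from the data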;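 also: p53-null SaOS-2 cells with luciferase driven by a doxycycline-inducible promoter; compound on cells about two nights before reading with doxycycline added after day one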
# Numbers without * were called inactive; / = not tested or not shown; + = active, no number. Only some compounds are listed: those with a hit (about 3.7% of all), similar ones and a draw of the others.
SMILES,Mdm2 ligase inh,Beta2AR agonist,Mdm2 MdmX PPI,UPR CHOP act,XBP1 UPR activ,Dynein transport,Mdm2-MdmX conf,FLuc counter
O[C@@H](c1cc(C(F)(F)F)nc2c(C(F)(F)F)cccc12)[C@H]1CCCCN1,/,23,99*,3,15,/,78*,47*
Cc1ccc(N2CC(C(=O)Nc3nccs3)CC2=O)cc1Cl (centres undefined),-4,-13,84*,-1,-4,-0.61,69*,+
CNc1nc(-c2ccc3c(c2)CCN3C(=O)CC(C)(C)C)c(C)s1,-2,4,-16,2,3,-0.96,/,/
Cc1cc(NCCCn2ccnc2)n2ncc(-c3ccc(Cl)cc3)c2n1,-19,2,60*,17,8,-0.69,86*,52*
COc1ccccc1NCC(=O)N/N=C/c1c(O)ccc2ccccc12,/,13,87*,0,-4,/,77*,25
COc1cc(/C=C(\C#N)c2ccccn2)ccc1OCC(=O)Nc1c(Cl)cccc1Cl,7,-24,/,/,/,-0.64,/,/
COc1cc2c(cc1OC)CN(C(=O)/C=C/c1cccs1)CC2,-64,2,65*,0,3,1.5,62*,59*
OC1CCN(c2cc(-c3ccccc3)nc3cc(-c4ccc(F)cc4)nn23)CC1,-19,-5,17,3,0,-0.12,/,/
Clc1ccc(-[n+]2c(-c3cccc(Br)c3)[nH]c3nc4ccccc4nc32)cc1,-15,-2,61*,6,-3,-0.37,15,/
CCOc1ccc2nc(NC(=O)c3ccccn3)sc2c1,/,24,76*,14,-7,-0.66,76*,42*
O=C(Cn1nc(-c2ccccc2)c2ccccc2c1=O)Nc1ccc(O)cc1,/,-5,-16,0,-1,-1.3,/,/
CCCn1nc(C(=O)Nc2ccc(N3CCOCC3)cc2)c2ccccc2c1=O,/,2,51*,-1,4,/,10,/
O=C(NC1CCCCC1)c1cc(N2C(=O)CCC2=O)ccc1Cl,/,-2,-5,1,-5,/,/,/
N#Cc1nc(-c2ccc(OCc3ccc(Cl)cc3)cc2)oc1N1CCOCC1,-10,0,55*,2,1,-0.56,22,/
COc1cc2c(cc1NC(=S)NC(=O)/C=C/c1ccc(OC)c(OC)c1)oc1ccccc12,5,32,/,/,/,0.38,/,/
COc1ccc(CN2CCN(C(c3ccc(F)cc3)c3ccc(F)cc3)CC2)c(OC)c1OC,/,15,81*,3,-6,/,45*,69*
C=CCn1c(SCC(=O)Nc2ccc(F)cc2F)nc2c([nH]c3ccccc32)c1=O,/,-2,65*,1,-2,/,52*,27
O=C1C2CC(O)CN2C(=S)N1Cc1ccccc1 (centres undefined),-8,10,-40,1,0,-0.3,/,/
CSc1nc(N(C)NC(=O)c2ccccc2)c2ccccc2n1,-2,8,56*,0,6,-0.0078,52*,69*
Cc1cc(C)c(C(=O)N2CCC(N3CCC(C(=O)NC(C)C)CC3)CC2)o1,/,-1,17,0,-5,/,/,/
COc1ccc(-c2nc(-c3ccccn3)no2)cc1,-93,-22,89*,-10,-5,-0.5,91*,54*
CCCc1cc(-c2[nH]ncc2-c2ccc3c(c2)OCCCO3)c(O)cc1O,6,8,21,0,-1,-0.82,/,/
CC1=C(CC(=O)NCC(=O)NCC(=O)O)c2cc(F)ccc2/C1=C/c1ccc(S(C)=O)cc1 (centres undefined),/,37,22,-1,-5,/,/,/
CN1C[C@@H]2[C@@H]3C(=O)N(Cc4ccccc4)C(=O)[C@@H]3[C@](C)(C1=O)N2C(=O)c1ccccc1,/,-4,/,/,/,/,/,/
CC(C)[C@H](CO)Nc1nc(NCc2ccc(S(N)(=O)=O)cc2)c2ncn(C(C)C)c2n1,15,-4,79*,1,-2,0.99,64*,51*
SMILES,Mdm2 ligase inh,Beta2AR agonist,Mdm2 MdmX PPI,UPR CHOP act,XBP1 UPR activ,Dynein transport,Mdm2-MdmX conf,FLuc counter
O=C1N=C(N2CCCC2)S/C1=C\C=C\c1ccccc1,-50,-6,59*,-1,-4,-0.96,64*,152*
COC(=O)c1ccc(C)c(NS(=O)(=O)c2ccc(OC)cc2)c1,-2,6,70*,-2,10,-0.014,60*,100*
CC1CCN(c2ccc(-c3cccs3)nn2)CC1,/,-2,55*,-9,-11,/,64*,40*
COc1ccc(N2CCN(C(=O)c3cc(-c4cccs4)nc4ccccc34)CC2)cc1,-4,7,-15,-1,-3,-0.47,/,/
Cc1cc(N(C)N)nc(NC(=O)NS(=O)(=O)c2ccccc2Cl)n1,/,-12,-7,-1,-1,/,/,/
CCOc1ccc(C(C)NC(=O)c2ccc3c(c2)NC(=O)C(C)S3)cc1OCC (centres undefined),/,10,16,1,0,/,/,/
Cc1cc(C)cc(NS(=O)(=O)c2cccs2)c1,/,5,12,3,1,/,/,/
COc1ccc(/C=C2\Sc3ccc(C(=O)NCCN4CCCCCC4)cc3N(C)C2=O)cc1,/,7,42,6,2,/,/,/
S=C(Nc1ccc(Br)cc1Cl)N1CCCC1,/,-3,-25,5,1,/,/,/
COc1ccc(C(=O)c2ccc(Cl)c([N+](=O)[O-])c2)cc1,-3,48*,70*,4,8,-1.5,70*,111*
CC(C)NC(=O)CN(Cc1ccc(F)cc1)C(=O)CCC(=O)Nc1ccccn1,/,8,2,0,-1,/,/,/
CCCC(=O)NC(c1ccc2c(c1)OCO2)c1cc(Cl)c2cccnc2c1O (centres undefined),-2,13,76*,0,3,0.5,72*,21
Cc1cccc(C(=O)OCC(=O)N2CCCCCC2)c1C,/,1,-52,2,-1,/,/,/
